Source: ChEMBL document CHEMBL1141572, “N-substituted 3-acetyltetramic acid derivatives as antibacterial agents” (J Med Chem, 2008)
≈ marks a conversion by molar mass, not a printed value. Calls of active or inactive are those of the source. No cut-off for these calls is given here.

How the values were obtained:
[1] = tested on: Mycobacterium tuberculosis; assay: Antimycobacterial activity against Mycobacterium tuberculosis H37Rv after 7 days by micro-broth dilution method; type: functional; details: for MIC: 168 h
Bacillus anthracis = assay: Antibacterial activity against Bacillus anthracis Sterne 34F2 by micro-broth dilution method; type: functional
Bacillus subtilis = assay: Antibacterial activity against Bacillus subtilis ATCC 23857 by microbroth dilution method; type: functional
Enterococcus faecalis = assay: Antibacterial activity against Enterococcus faecalis ATCC 33186 by microbroth dilution method; type: functional
Staphylococcus aureus [2] = assay: Antibacterial activity against methicillin-resistant Staphylococcus aureus ATCC 33591 by micro-broth dilution method; type: functional
Staphylococcus aureus [3] = assay: Antibacterial activity against methicillin-sensitive Staphylococcus aureus 8325 ATCC 35556 by micro-broth dilution method; type: functional
Cutibacterium acnes = assay: Antibacterial activity against Propionibacterium acnes ATCC 6919 by micro-broth dilution method; type: functional
Streptococcus pyogenes = assay: Antibacterial activity against Streptococcus pyogenes ATCC 700294 by micro-broth dilution method; type: functional
Streptococcus pneumoniae = assay: Antibacterial activity against Streptococcus pneumoniae DAW30 by micro-broth dilution method; type: functional
Escherichia coli = assay: Antibacterial activity against Escherichia coli by micro-broth dilution method; type: functional
Pseudomonas aeruginosa = assay: Antibacterial activity against Pseudomonas aeruginosa by micro-broth dilution method; type: functional
Vero = assay: Cytotoxicity against african green monkey Vero cells after 72 hrs by MTT proliferation assay; type: cell-based; details: Chlorocebus sabaeus
Summary of the method: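 IC50 is taken as the concentration that lowers Vero kidney cell viability by 50%.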

[4] = Selectivity index, ratio of IC50 for african green monkey Vero cells to MIC for methicillin- sensitive Staphylococcus aureus 8325 ATCC 35556; type: functional
Summary of the method: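 Selectivity index is calculated as the Vero cell cytotoxic IC50 divided by the MIC against the wild-type, drug-sensitive, methicillin-sensitive S. aureus 8325 (ATCC 35556).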

SMILES	MIC (Escherichia coli)	MIC (Pseudomonas aeruginosa)	MIC [1]	MIC (Bacillus anthracis)	MIC (Bacillus subtilis)	MIC (Enterococcus faecalis)	MIC (Staphylococcus aureus [2])	MIC (Staphylococcus aureus [3])	MIC (Cutibacterium acnes)	MIC (Streptococcus pyogenes)	MIC (Streptococcus pneumoniae)	IC50 (Vero)	Ratio [4]	also measured
CC(C)C[C@@H]1C(O)=C(C#N)C(=O)N1Cc1ccc(F)cc1	> 200 µg/mL	> 200 µg/mL												Activity [1]: inactive; Activity (Bacillus anthracis): inactive; Activity (Bacillus subtilis): inactive; Activity (Enterococcus faecalis): inactive; Activity (Staphylococcus aureus [2]): inactive; Activity (Staphylococcus aureus [3]): inactive; Activity (Cutibacterium acnes): inactive; Activity (Streptococcus pyogenes): inactive; Activity (Streptococcus pneumoniae): inactive
CCN1C(=O)/C(=C(/C)O)C(=O)[C@@H]1Cc1ccccc1	> 200 µg/mL	> 200 µg/mL	> 200 µg/mL	50 µg/mL (≈ 193 µM)	> 200 µg/mL	> 200 µg/mL	> 200 µg/mL	200 µg/mL (≈ 771 µM)	100 µg/mL (≈ 386 µM)	> 200 µg/mL	> 200 µg/mL			
CCCCCCCCCCN1C(=O)/C(=C(/C)O)C(=O)[C@@H]1Cc1ccccc1	> 200 µg/mL	> 200 µg/mL	50 µg/mL (≈ 135 µM)	0.2 µg/mL (≈ 0.538 µM)	0.4 µg/mL (≈ 1.08 µM)	0.8 µg/mL (≈ 2.15 µM)	0.8 µg/mL (≈ 2.15 µM)	0.2 µg/mL (≈ 0.538 µM)	0.4 µg/mL (≈ 1.08 µM)	50 µg/mL (≈ 135 µM)	12.5 µg/mL (≈ 33.6 µM)	21.1 µg/mL (≈ 56.8 µM)	105.5	
CCC(C)[C@H]1C(=O)/C(=C(\C)O)C(=O)N1Cc1ccccc1 (some centres not stated)	> 200 µg/mL	> 200 µg/mL	50 µg/mL (≈ 174 µM)	3.12 µg/mL (≈ 10.9 µM)	25 µg/mL (≈ 87 µM)	6.25 µg/mL (≈ 21.7 µM)	6.25 µg/mL (≈ 21.7 µM)	6.25 µg/mL (≈ 21.7 µM)	6.25 µg/mL (≈ 21.7 µM)	> 200 µg/mL	50 µg/mL (≈ 174 µM)	26.3 µg/mL (≈ 91.5 µM)	4.2	
CCCCCCCCCCN1C(=O)/C(=C(/C)O)C(=O)[C@H]1CC(C)C	> 200 µg/mL	> 200 µg/mL	25 µg/mL (≈ 74.1 µM)	0.8 µg/mL (≈ 2.37 µM)	0.8 µg/mL (≈ 2.37 µM)	1.6 µg/mL (≈ 4.74 µM)	0.8 µg/mL (≈ 2.37 µM)	0.4 µg/mL (≈ 1.19 µM)	0.8 µg/mL (≈ 2.37 µM)	50 µg/mL (≈ 148 µM)	6.25 µg/mL (≈ 18.5 µM)	6.3 µg/mL (≈ 18.7 µM)	15.8	
CCCCCCCCCCN1C(=O)C(C#N)=C(O)[C@@H]1CC(C)C	> 200 µg/mL	> 200 µg/mL	3.12 µg/mL (≈ 9.74 µM)											
COc1cccc(CN2C(=O)C(C#N)=C(O)[C@@H]2CC(C)C)c1	> 200 µg/mL	> 200 µg/mL												Activity [1]: inactive; Activity (Bacillus anthracis): inactive; Activity (Bacillus subtilis): inactive; Activity (Enterococcus faecalis): inactive; Activity (Staphylococcus aureus [2]): inactive; Activity (Staphylococcus aureus [3]): inactive; Activity (Cutibacterium acnes): inactive; Activity (Streptococcus pyogenes): inactive; Activity (Streptococcus pneumoniae): inactive
CCCCCCCCCCN1C(=O)/C(=C(/C)O)C(=O)[C@@H]1CC(C)C	> 200 µg/mL	> 200 µg/mL	12.5 µg/mL (≈ 37 µM)	0.8 µg/mL (≈ 2.37 µM)	0.8 µg/mL (≈ 2.37 µM)	1.6 µg/mL (≈ 4.74 µM)	0.8 µg/mL (≈ 2.37 µM)	0.4 µg/mL (≈ 1.19 µM)	0.8 µg/mL (≈ 2.37 µM)	50 µg/mL (≈ 148 µM)	6.25 µg/mL (≈ 18.5 µM)	14.7 µg/mL (≈ 43.6 µM)	36.8	
C/C(O)=C1\C(=O)[C@H](CC(C)C)N(Cc2ccc(F)cc2)C1=O	> 200 µg/mL	> 200 µg/mL	100 µg/mL (≈ 327 µM)	12.5 µg/mL (≈ 40.9 µM)	25 µg/mL (≈ 81.9 µM)	50 µg/mL (≈ 164 µM)	25 µg/mL (≈ 81.9 µM)	12.5 µg/mL (≈ 40.9 µM)	6.25 µg/mL (≈ 20.5 µM)	100 µg/mL (≈ 327 µM)	50 µg/mL (≈ 164 µM)	27.8 µg/mL (≈ 91 µM)	2.2	
C/C(O)=C1\C(=O)[C@H](CC(C)C)N(Cc2ccc(-c3ccccc3)cc2)C1=O	> 200 µg/mL	> 200 µg/mL	50 µg/mL (≈ 138 µM)	0.4 µg/mL (≈ 1.1 µM)	0.4 µg/mL (≈ 1.1 µM)	0.8 µg/mL (≈ 2.2 µM)	0.8 µg/mL (≈ 2.2 µM)	0.2 µg/mL (≈ 0.55 µM)	0.2 µg/mL (≈ 0.55 µM)	25 µg/mL (≈ 68.8 µM)	12.5 µg/mL (≈ 34.4 µM)	19.7 µg/mL (≈ 54.2 µM)	98.5	
C/C(O)=C1\C(=O)[C@@H](CC(C)C)N(Cc2ccc(F)cc2)C1=O	> 200 µg/mL	> 200 µg/mL	100 µg/mL (≈ 327 µM)	12.5 µg/mL (≈ 40.9 µM)	12.5 µg/mL (≈ 40.9 µM)	50 µg/mL (≈ 164 µM)	12.5 µg/mL (≈ 40.9 µM)	12.5 µg/mL (≈ 40.9 µM)	12.5 µg/mL (≈ 40.9 µM)	100 µg/mL (≈ 327 µM)	25 µg/mL (≈ 81.9 µM)	35.3 µg/mL (≈ 116 µM)	2.8	
CC(C)=CCCC(C)CCN1C(=O)/C(=C(/C)O)C(=O)[C@@H]1CC(C)C (some centres not stated)	> 200 µg/mL	> 200 µg/mL	200 µg/mL (≈ 596 µM)	0.4 µg/mL (≈ 1.19 µM)	0.8 µg/mL (≈ 2.38 µM)	0.8 µg/mL (≈ 2.38 µM)	0.8 µg/mL (≈ 2.38 µM)	0.4 µg/mL (≈ 1.19 µM)	0.4 µg/mL (≈ 1.19 µM)	25 µg/mL (≈ 74.5 µM)	3.25 µg/mL (≈ 9.69 µM)	7.3 µg/mL (≈ 21.8 µM)	18.3	
N#CC1=C(O)[C@H](Cc2ccccc2)N(Cc2ccccc2)C1=O	> 200 µg/mL	> 200 µg/mL												Activity [1]: inactive; Activity (Bacillus anthracis): inactive; Activity (Bacillus subtilis): inactive; Activity (Enterococcus faecalis): inactive; Activity (Staphylococcus aureus [2]): inactive; Activity (Staphylococcus aureus [3]): inactive; Activity (Cutibacterium acnes): inactive; Activity (Streptococcus pyogenes): inactive; Activity (Streptococcus pneumoniae): inactive
CCCCN1C(=O)/C(=C(/C)O)C(=O)[C@@H]1CC(C)C	> 200 µg/mL	> 200 µg/mL	100 µg/mL (≈ 395 µM)	12.5 µg/mL (≈ 49.3 µM)	6.25 µg/mL (≈ 24.7 µM)	1.6 µg/mL (≈ 6.32 µM)	6.25 µg/mL (≈ 24.7 µM)	3.12 µg/mL (≈ 12.3 µM)	0.8 µg/mL (≈ 3.16 µM)	> 200 µg/mL	100 µg/mL (≈ 395 µM)	254 µg/mL (≈ 1000 µM)	81.4	
COc1cccc(CN2C(=O)/C(=C(/C)O)C(=O)[C@@H]2CC(C)C)c1	> 200 µg/mL	> 200 µg/mL	100 µg/mL (≈ 315 µM)	25 µg/mL (≈ 78.8 µM)	25 µg/mL (≈ 78.8 µM)	100 µg/mL (≈ 315 µM)	25 µg/mL (≈ 78.8 µM)	12.5 µg/mL (≈ 39.4 µM)	12.5 µg/mL (≈ 39.4 µM)	200 µg/mL (≈ 630 µM)	50 µg/mL (≈ 158 µM)	40 µg/mL (≈ 126 µM)	3.2	
CCCCCCCCCCN1C(=O)/C(=C(/C)O)C(=O)[C@@H]1C(C)C	> 200 µg/mL	> 200 µg/mL	12.5 µg/mL (≈ 38.6 µM)	0.8 µg/mL (≈ 2.47 µM)	0.4 µg/mL (≈ 1.24 µM)	0.8 µg/mL (≈ 2.47 µM)	0.8 µg/mL (≈ 2.47 µM)	0.8 µg/mL (≈ 2.47 µM)	0.4 µg/mL (≈ 1.24 µM)	25 µg/mL (≈ 77.3 µM)	6.25 µg/mL (≈ 19.3 µM)	7 µg/mL (≈ 21.6 µM)	8.8	
C/C(O)=C1\C(=O)[C@H](CC(C)C)N(CC2=CCC3CC2C3(C)C)C1=O (some centres not stated)	> 200 µg/mL	> 200 µg/mL	100 µg/mL (≈ 302 µM)	0.8 µg/mL (≈ 2.41 µM)	1.6 µg/mL (≈ 4.83 µM)	1.6 µg/mL (≈ 4.83 µM)	1.6 µg/mL (≈ 4.83 µM)	1.6 µg/mL (≈ 4.83 µM)	0.8 µg/mL (≈ 2.41 µM)	25 µg/mL (≈ 75.4 µM)	50 µg/mL (≈ 151 µM)	35.4 µg/mL (≈ 107 µM)	22.1	
C/C(O)=C1\C(=O)[C@@H](Cc2ccccc2)N(Cc2ccccc2)C1=O	> 200 µg/mL	> 200 µg/mL	> 200 µg/mL	25 µg/mL (≈ 77.8 µM)	25 µg/mL (≈ 77.8 µM)	100 µg/mL (≈ 311 µM)	25 µg/mL (≈ 77.8 µM)	25 µg/mL (≈ 77.8 µM)	25 µg/mL (≈ 77.8 µM)	200 µg/mL (≈ 622 µM)	50 µg/mL (≈ 156 µM)	80.6 µg/mL (≈ 251 µM)	3.2	
CCC(C)[C@H]1C(O)=C(C#N)C(=O)N1Cc1ccccc1 (some centres not stated)	> 200 µg/mL	> 200 µg/mL												Activity [1]: inactive; Activity (Bacillus anthracis): inactive; Activity (Bacillus subtilis): inactive; Activity (Enterococcus faecalis): inactive; Activity (Staphylococcus aureus [2]): inactive; Activity (Staphylococcus aureus [3]): inactive; Activity (Cutibacterium acnes): inactive; Activity (Streptococcus pyogenes): inactive; Activity (Streptococcus pneumoniae): inactive
CC(C)C[C@H]1C(O)=C(C#N)C(=O)N1Cc1ccc(F)cc1	> 200 µg/mL	> 200 µg/mL												Activity [1]: inactive; Activity (Bacillus anthracis): inactive; Activity (Bacillus subtilis): inactive; Activity (Enterococcus faecalis): inactive; Activity (Staphylococcus aureus [2]): inactive; Activity (Staphylococcus aureus [3]): inactive; Activity (Cutibacterium acnes): inactive; Activity (Streptococcus pyogenes): inactive; Activity (Streptococcus pneumoniae): inactive
C/C(O)=C1\C(=O)[C@H](Cc2ccccc2)N(Cc2ccccc2)C1=O	> 200 µg/mL	> 200 µg/mL	> 200 µg/mL	25 µg/mL (≈ 77.8 µM)	25 µg/mL (≈ 77.8 µM)	100 µg/mL (≈ 311 µM)	25 µg/mL (≈ 77.8 µM)	12.5 µg/mL (≈ 38.9 µM)	12.5 µg/mL (≈ 38.9 µM)	> 200 µg/mL	100 µg/mL (≈ 311 µM)	75.7 µg/mL (≈ 236 µM)	6.1	
N#CC1=C(O)[C@@H](Cc2ccccc2)N(Cc2ccccc2)C1=O	> 200 µg/mL	> 200 µg/mL												Activity [1]: inactive; Activity (Bacillus anthracis): inactive; Activity (Bacillus subtilis): inactive; Activity (Enterococcus faecalis): inactive; Activity (Staphylococcus aureus [2]): inactive; Activity (Staphylococcus aureus [3]): inactive; Activity (Cutibacterium acnes): inactive; Activity (Streptococcus pyogenes): inactive; Activity (Streptococcus pneumoniae): inactive
